Converted amounts (≈) assume the structure as drawn.
Key:
Mus musculus = test: In vivo inhibition of 11beta-HSD1 in po dosed non-fasting diet-induced obese mouse assessed as decrease in corticosterone excursion in plasma pretreated for 60 mins followed by DHC administration measured up to 120 mins by enzyme immunosorbent assay; assay type: functional
Summary of the method: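 Nonfasting diet-induced obese male mice, groups of n = 6 matched for body weight; tail bleed at −60 min, then oral vehicle (0.5% Methocel, 0.1% Tween 80 in water) or drug. At 60 min, bleed and oral DHC 10 mg/kg. Bleeds at 30, 60 and 120 min post-DHC. Plasma corticosterone measured by enzyme immunosorbent assay; drug levels in terminal bleed.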

Liver [1] = test: Metabolic stability in human liver microsomes assessed as parent compound remaining after 10 mins; assay type: ADME, microsome; conditions: microsomes, 10 min
Summary of the method: (§1)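 Parent compound remaining after a 10 min incubation with human, mouse or rat liver microsomes.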

Liver [2] = test: Metabolic stability in mouse liver microsomes assessed as parent compound remaining after 10 mins; assay type: ADME, microsome; conditions: microsomes, 10 min; summary of the method: as §1
Liver [3] = test: Metabolic stability in rat liver microsomes assessed as parent compound remaining after 10 mins; assay type: ADME, microsome; conditions: microsomes, 10 min; summary of the method: as §1
[4] = target: 11-beta-hydroxysteroid dehydrogenase type 2 (Mus musculus, UniProt P51661); test: Inhibition of mouse 11beta-HSD2
Rattus norvegicus [5] = test: Toxicity in rat assessed as hypokalemia at 300 mg/kg for 2 weeks; assay type: organism-based; conditions: in vivo, 336 h
Summary of the method: (§2)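 Exploratory rat toxicology study lasting 2 weeks, with 300 mg/kg as the highest dose given. The study assessed hypokalemia, plasma volume expansion, hypertension and renal toxicity.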

Rattus norvegicus [6] = test: Toxicity in rat assessed as hypertension at 300 mg/kg for 2 weeks; assay type: organism-based; conditions: in vivo, 336 h; summary of the method: as §2
[7] = AUC (0 to 24 hrs) in rat at 300 mg/kg; assay type: ADME, organism-based; set-up: dose 300 mg/kg, time < 24 hr; conditions: in vivo
Cytochrome P450 1A2 = Cytochrome P450 1A2 (Homo sapiens, UniProt P05177); test: Inhibition of CYP1A2 (unknown origin); assay type: ADME
Cytochrome P450 2A6 = Cytochrome P450 2A6 (Homo sapiens, UniProt P11509); test: Inhibition of CYP2A6 (unknown origin); assay type: ADME
Cytochrome P450 2B6 = Cytochrome P450 2B6 (Homo sapiens, UniProt P20813); test: Inhibition of CYP2B6 (unknown origin); assay type: ADME
Cytochrome P450 3A4 = Cytochrome P450 3A4 (Homo sapiens, UniProt P08684); test: Inhibition of CYP3A4 (unknown origin); assay type: ADME
HepG2 = test: Cytotoxicity against human HepG2 cells at 80 uM; assay type: cell-based; conditions: hepg2, 80 µM
Summary of the method: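 HepG2 cells exposed at 80 μM; cytotoxicity assessed.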

[8] = Aqueous solubility of the compound in pH 6.5 solution; assay type: physicochemical; conditions: pH 6.5, pH 6.5
Summary of the method: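 Aqueous solubility measured at pH 6.5.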

[9] = Metabolic stability in dog liver microsomes assessed as UGT-mediated glucuronidation of compound by measuring half life in presence of UDPGA; assay type: ADME, Canis lupus familiaris
Summary of the method: (§3)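 Liver microsomal glucuronidation incubations in the presence of UDPGA; parent half-life determined.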

[10] = Metabolic stability in rat liver microsomes assessed as UGT-mediated glucuronidation of compound by measuring half life in presence of UDPGA; assay type: ADME; summary of the method: as §3
[11] = Apparent elimination half life in mouse at 5 mg/kg, iv; assay type: ADME, organism-based; conditions: in vivo, read-out: betat1/2(app) (converted)
[12] = Oral bioavailability in mouse at 10 mg/kg; assay type: ADME, organism-based; conditions: in vivo
[13] = AUC (0 to 24 hrs) in mouse at 5 mg/kg, iv; assay type: ADME, organism-based; set-up: time < 24 hr, dose 5 mg/kg, route intravenous; conditions: in vivo
Rattus norvegicus [14] = test: Volume of distribution at steady state in rat at […], iv; assay type: ADME, organism-based; conditions: in vivo
Rattus norvegicus [15] = test: MRT in rat at […], iv; assay type: ADME, organism-based; conditions: in vivo
[16] = AUC (0 to 24 hrs) in rat at […], iv; assay type: ADME, organism-based; set-up: time < 24 hr, dose 7.7 mg/kg, route intravenous; conditions: in vivo
[17] = Total plasma clearance in dog at 1 mg/kg, iv; assay type: ADME, organism-based, Canis lupus familiaris
[18] = Oral bioavailability in cynomolgus monkey at 3 mg/kg; assay type: ADME, organism-based, Macaca fascicularis; conditions: in vivo
[19] = Protein binding in human plasma; assay type: ADME, cell-free; conditions: read-out: PPB (converted)
Plasma = test: Drug metabolism in cynomolgus monkey plasma assessed as ketone A formation at 1 mg/kg, iv; assay type: ADME, organism-based, Macaca fascicularis; conditions: in vivo
Cynomolgus monkey = test: Toxicity in cynomolgus monkey assessed as HPA axis activation by measuring DHEA level at 1 to 10 mg/kg for 7 days; assay type: organism-based, Macaca fascicularis; conditions: in vivo, 168 h
in vivo [20] = conditions: mouse, liver / plasma, iv, 5 mg/kg
in vivo [21] = conditions: mouse, brain / plasma, iv, 5 mg/kg

Cytochrome P450 2B6, sequence (P20813 whole entry): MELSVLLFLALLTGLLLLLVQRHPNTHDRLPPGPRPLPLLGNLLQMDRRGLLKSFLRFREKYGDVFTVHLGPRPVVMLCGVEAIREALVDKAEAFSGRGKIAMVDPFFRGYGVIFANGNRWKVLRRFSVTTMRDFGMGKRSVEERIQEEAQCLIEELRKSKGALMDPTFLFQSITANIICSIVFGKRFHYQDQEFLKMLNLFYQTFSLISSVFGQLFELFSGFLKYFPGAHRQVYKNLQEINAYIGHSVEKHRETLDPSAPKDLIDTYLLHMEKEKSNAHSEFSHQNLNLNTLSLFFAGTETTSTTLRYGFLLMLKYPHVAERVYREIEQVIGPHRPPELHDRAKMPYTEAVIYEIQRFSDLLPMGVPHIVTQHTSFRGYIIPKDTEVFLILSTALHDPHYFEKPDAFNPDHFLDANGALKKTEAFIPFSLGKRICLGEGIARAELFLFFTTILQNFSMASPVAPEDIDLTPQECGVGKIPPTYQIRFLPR
Cytochrome P450 2A6, sequence (P11509 whole entry): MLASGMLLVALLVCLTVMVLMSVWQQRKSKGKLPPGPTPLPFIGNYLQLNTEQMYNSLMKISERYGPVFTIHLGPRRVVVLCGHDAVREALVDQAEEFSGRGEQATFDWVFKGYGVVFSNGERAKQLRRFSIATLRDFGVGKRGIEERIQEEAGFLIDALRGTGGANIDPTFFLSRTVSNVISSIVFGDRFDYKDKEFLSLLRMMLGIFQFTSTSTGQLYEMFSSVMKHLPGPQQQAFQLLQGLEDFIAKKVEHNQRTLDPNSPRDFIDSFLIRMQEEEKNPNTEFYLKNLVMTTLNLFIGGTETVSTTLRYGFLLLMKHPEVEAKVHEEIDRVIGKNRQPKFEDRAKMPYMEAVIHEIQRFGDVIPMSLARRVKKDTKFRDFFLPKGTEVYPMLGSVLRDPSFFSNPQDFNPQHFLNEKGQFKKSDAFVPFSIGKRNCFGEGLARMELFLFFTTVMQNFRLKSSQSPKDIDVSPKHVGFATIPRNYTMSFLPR
Cytochrome P450 1A2, sequence (P05177 whole entry): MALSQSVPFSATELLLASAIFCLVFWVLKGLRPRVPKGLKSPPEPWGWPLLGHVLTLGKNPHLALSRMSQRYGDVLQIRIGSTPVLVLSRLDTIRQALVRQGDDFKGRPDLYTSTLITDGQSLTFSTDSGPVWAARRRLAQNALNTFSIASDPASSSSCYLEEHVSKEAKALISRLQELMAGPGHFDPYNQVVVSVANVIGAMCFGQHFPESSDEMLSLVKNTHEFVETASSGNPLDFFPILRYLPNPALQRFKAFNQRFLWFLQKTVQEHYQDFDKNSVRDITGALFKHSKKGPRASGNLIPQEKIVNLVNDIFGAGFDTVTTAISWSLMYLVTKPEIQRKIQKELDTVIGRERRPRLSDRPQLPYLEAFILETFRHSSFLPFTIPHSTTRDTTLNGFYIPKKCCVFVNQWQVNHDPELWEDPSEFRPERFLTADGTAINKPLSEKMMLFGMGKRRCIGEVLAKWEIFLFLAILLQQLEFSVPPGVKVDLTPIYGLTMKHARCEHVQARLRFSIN
Cytochrome P450 3A4, sequence (P08684 whole entry): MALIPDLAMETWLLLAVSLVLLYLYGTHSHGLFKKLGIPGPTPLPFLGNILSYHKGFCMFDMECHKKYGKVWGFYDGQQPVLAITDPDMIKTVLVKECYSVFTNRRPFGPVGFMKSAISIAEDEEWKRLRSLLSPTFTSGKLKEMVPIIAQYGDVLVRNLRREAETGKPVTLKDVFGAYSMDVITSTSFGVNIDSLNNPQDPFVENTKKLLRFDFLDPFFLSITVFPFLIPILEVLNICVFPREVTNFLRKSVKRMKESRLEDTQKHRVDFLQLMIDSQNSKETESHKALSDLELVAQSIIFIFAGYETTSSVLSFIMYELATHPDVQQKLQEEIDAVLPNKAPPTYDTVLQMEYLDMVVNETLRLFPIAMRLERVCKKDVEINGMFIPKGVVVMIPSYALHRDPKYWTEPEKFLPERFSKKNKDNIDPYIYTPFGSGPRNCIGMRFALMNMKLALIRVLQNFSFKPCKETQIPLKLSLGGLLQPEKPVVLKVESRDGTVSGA
11-beta-hydroxysteroid dehydrogenase type 2, sequence (P51661 whole entry): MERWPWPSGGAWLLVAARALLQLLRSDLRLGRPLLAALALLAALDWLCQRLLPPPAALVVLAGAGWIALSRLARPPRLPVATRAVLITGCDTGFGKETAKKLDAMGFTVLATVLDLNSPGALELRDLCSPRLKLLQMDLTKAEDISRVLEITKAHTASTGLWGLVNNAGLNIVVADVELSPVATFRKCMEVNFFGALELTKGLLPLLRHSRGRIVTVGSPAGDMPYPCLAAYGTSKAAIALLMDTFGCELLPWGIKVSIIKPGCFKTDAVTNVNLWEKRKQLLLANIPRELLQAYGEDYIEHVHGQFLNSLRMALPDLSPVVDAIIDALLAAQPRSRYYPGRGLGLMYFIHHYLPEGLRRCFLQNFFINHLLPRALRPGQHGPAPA

O=C(CC1(c2ccccc2)C2CC3CC1CC(C2)C3O)N1CC(O)C1 (stereo in doubt; form 2)
ED50 (Mus musculus): 8.6 mg/kg
Stability (Liver [1]): 91%
Stability (Liver [2]): 80%
Stability (Liver [3]): 67%
IC50 [4]: 7.9 µM
Activity (Rattus norvegicus [5]): Non-Toxic
Activity (Rattus norvegicus [6]): Non-Toxic
AUC(0-t) at 24 h [7]: ≤ 650 µM·h
IC50 (Cytochrome P450 1A2): > 40 µM
IC50 (Cytochrome P450 2A6): > 40 µM
IC50 (Cytochrome P450 2B6): > 40 µM
IC50 (Cytochrome P450 3A4): > 40 µM
Activity (HepG2): Non-Toxic
solubility [8]: 1800 µg/mL (≈ 5.27 mM)
half-life [9]: > 3.33 h
half-life [10]: 0.783 h
half-life [11]: 2 h
bioavailability [12]: 56%
AUC(0-t) at 24 h [13]: 5 µM·h
Vdss (Rattus norvegicus [14]): 0.5 L/kg
MRT (Rattus norvegicus [15]): 1.3 h
AUC(0-t) at 24 h [16]: 6 µM·h
clearance [17]: 11 mL/min/kg
bioavailability [18]: 57%
fraction unbound [19]: 0.46
Drug metabolism (Plasma): Metabolite_Detected
Activity (Cynomolgus monkey): Non-Toxic
Kp (in vivo [20]): 1 to 56
Kp (in vivo [21]): < 0.1

From ChEMBL document CHEMBL4014336 (J Med Chem, 2017)
